From PubChem BioAssay come the findings set out here.

Activity calls are given as the source filed them.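 How the source made its calls, unless noted: active means GFP response above 150% of the DMSO level; inconclusive means fewer than 70 events counted for a yeast strain; inactive means the rest.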

The nature of assay [1]: hit retest on RPL19A-GFP reporter strain – cell-based, S. cerevisiae, flow cytometry, cherry picks, mother/daughter gates, confirmation (AID 2270;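 active means GFP response below 50% of the DMSO control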). As to conditions: 3 h, at 10 µM, stronger effect = lower value, 100 = same GFP as DMSO wells. A general note: A flow cytometer gives signals particle by particle.
A short description of assay [2]: yeast TOR pathway reporter LAP4-GFP change – cell-based, cherry picks, flow cytometry, mother/daughter gates, confirmation (AID 2271;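 active means GFP response above 150% of the DMSO control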;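 further: ratio of sample to DMSO plate mean so 100% equals DMSO level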). To be noted: S. cerevisiae LAP4-GFP strain, 3 h, at 10 µM, stronger effect = higher value, 100 means same as DMSO control. Put shortly:
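Material: Alexa 633-stained baker's yeast GFP-fusion strain; Compound dosing: single test-compound dose, 10 µM final; Incubation: 30 °C, 3 h compound incubation, rotating; Detection: HT flow cytometry, GFP fluorescence channel; Control set: positive rapamycin (400 ng/mL), negative DMSO.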

Assay [3] can be described thus: TOR pathway reporter MEP2-GFP, retest of hits – S. cerevisiae, flow cytometry GFP, cherry picks, confirmation (AID 2272;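 active means GFP response above 150% of the DMSO control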;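 further: ratio of well signal to plate DMSO mean so 100% equals DMSO level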). To be noted: S. cerevisiae MEP2-GFP strain, 3 h, at 10 µM, stronger effect = higher value.
Assay [4] can be described thus: yeast AGP1-GFP fluorescence change, single-dose – cell-based, flow cytometry, S. cerevisiae, cherry picks, confirmation (AID 2273).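 Further: median GFP channel fluorescence over the whole cell population gate.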 To be noted: S. cerevisiae AGP1-GFP strain, 3 h, at 10 µM.
Assay [5] can be described thus: TOR pathway CIT2 reporter hit retest – S. cerevisiae, GFP fusion, cherry picks, mother/daughter gates, confirmation (AID 2274). As to conditions: S. cerevisiae CIT2-GFP strain, flow cytometry, 3 h, at 10 µM, stronger effect = higher value.
Setting [6] is: measured here: daughter cell gate.
[7] abbreviates: measured here: mother cell gate.
The mark [8] stands for this setting: measured here: daughter cell gate response.
[9] abbreviates: measured here: mother cell gate response.

Regarding `CCCc1[nH]nc2c1C(c1ccc(OC(=O)c3ccco3)cc1)C(C#N)=C(N)O2` (stereo not drawn), the GFP response vs DMSO is 99.9% (inactive) in assay [1], 101% in assay [1] (setting [6]), 101% in assay [1] (setting [7]) and 124% (inactive) in assay [3]. For the same molecule, the GFP response relative to DMSO in assay [2] is 91.9% (inactive); in assay [2] (setting [8]) it was 92.2%; in assay [2] (setting [9]) it was 91.6%. In addition, the GFP response, % of DMSO in assay [4] was 102% (inactive); in assay [5], 105% (inactive); in assay [5] (setting [6]), 108%; in assay [5] (setting [7]), 105%.
In the case of `Cc1cc(N2CCC(C)CC2)n2ncc(-c3ccccc3)c2n1`, the GFP response vs DMSO in assay [1] was 99.9% (inactive); in assay [1] (setting [6]), 98.7%; in assay [1] (setting [7]), 100%; in assay [3], 97.8% (inactive). The GFP response relative to DMSO in assay [2] was 96.2% (inactive); in assay [2] (setting [8]) it was 94.1%; in assay [2] (setting [9]), 98.3%. The GFP response, % of DMSO in assay [4] was 101% (inactive); in assay [5], 102% (inactive); in assay [5] (setting [6]), 99.7%; in assay [5] (setting [7]), 101%.
In the case of `c1ccc(-c2cccc(-c3ccccn3)n2)nc1`, the GFP response vs DMSO in assay [1] was 92.9% (inactive); in assay [1] (setting [6]) it was 82.8%; in assay [1] (setting [7]) it was 96.9%; in assay [3] it was 106% (inactive). The GFP response relative to DMSO in assay [2] is 258% (active); in assay [2] (setting [8]), 210%; in assay [2] (setting [9]), 268%. The GFP response, % of DMSO is 89% (inactive) in assay [4], 97.8% (inactive) in assay [5], 87.2% in assay [5] (setting [6]) and 100% in assay [5] (setting [7]).
For `O=C(c1ccc(Cl)cc1)N1CCN(c2cccc3[nH]ccc23)CC1`, the GFP response vs DMSO in assay [1] is 94.6% (inactive); in assay [1] (setting [6]), 94.1%; in assay [1] (setting [7]) it was 93.1%; in assay [3], 105% (inactive). The GFP response relative to DMSO in assay [2] was 108% (inactive); in assay [2] (setting [8]), 107%; in assay [2] (setting [9]) it was 105%. In addition, the GFP response, % of DMSO in assay [4] is 91.9% (inactive); in assay [5], 96.9% (inactive); in assay [5] (setting [6]), 99.1%; in assay [5] (setting [7]), 95%.
Take `CCN(CC)c1ccc(/C=C/c2cccc[n+]2C)c(OC)c1`: the GFP response vs DMSO is 103% (inactive) in assay [1], 103% in assay [1] (setting [6]), 105% in assay [1] (setting [7]) and 137% (inactive) in assay [3]. The values for the GFP response relative to DMSO in assay [2], in assay [2] (setting [8]) and in assay [2] (setting [9]) were 113% (inactive), 113% and 116%, respectively. In addition, the GFP response, % of DMSO is 104% (inactive) in assay [4], 112% (inactive) in assay [5], 113% in assay [5] (setting [6]) and 111% in assay [5] (setting [7]).
Turning to `Clc1cccc(Cn2ncc3ccccc32)c1`, the GFP response vs DMSO in assay [1] is 95% (inactive); in assay [1] (setting [6]), 95.1%; in assay [1] (setting [7]) it was 94.9%; in assay [3], 92% (inactive). The GFP response relative to DMSO in assay [2] was 103% (inactive); in assay [2] (setting [8]), 102%; in assay [2] (setting [9]), 103%. The GFP response, % of DMSO was 94.1% (inactive) in assay [4], 95.5% (inactive) in assay [5], 95.4% in assay [5] (setting [6]) and 95% in assay [5] (setting [7]).
In the case of `O=C(OCn1ncc(Br)c(Br)c1=O)c1c(F)cccc1F`, the GFP response vs DMSO in assay [1] is 93.3% (inactive); in assay [1] (setting [6]), 94%; in assay [1] (setting [7]), 90.6%; in assay [3], 98.8% (inactive). The results for the GFP response relative to DMSO in assay [2], in assay [2] (setting [8]) and in assay [2] (setting [9]) were 168% (active), 153% and 175%, respectively. The GFP response, % of DMSO was 116% (inactive) in assay [4], 97.2% (inactive) in assay [5], 105% in assay [5] (setting [6]) and 88.8% in assay [5] (setting [7]).
For `Cc1cc(S(=O)(=O)c2ccc([N+](=O)[O-])cn2)ccc1Br`, the GFP response vs DMSO in assay [1] was 87.9% (inactive); in assay [1] (setting [6]), 89.9%; in assay [1] (setting [7]), 82.2%; in assay [3] it was 114% (inactive). The GFP response relative to DMSO in assay [2] is 143% (inactive); in assay [2] (setting [8]) it was 118%; in assay [2] (setting [9]) it was 156%. The GFP response, % of DMSO in assay [4] was 113% (inactive); in assay [5] it was 120% (inactive); in assay [5] (setting [6]), 138%; in assay [5] (setting [7]), 103%.
`C/C(=N\NC(=O)c1cccc(Cl)c1)c1cccc(NC(=O)C(C)C)c1`: the GFP response vs DMSO was 96.2% (inactive) in assay [1], 98.1% in assay [1] (setting [6]), 95.6% in assay [1] (setting [7]) and 103% (inactive) in assay [3]. Moreover, the GFP response relative to DMSO in assay [2] was 92.9% (inactive); in assay [2] (setting [8]), 94.4%; in assay [2] (setting [9]) it was 92.3%. In addition, the GFP response, % of DMSO in assay [4] was 99.8% (inactive); in assay [5] it was 100% (inactive); in assay [5] (setting [6]), 99.3%; in assay [5] (setting [7]) it was 103%.
In the case of `O=C(/C=C/c1ccccc1)C1=C(O)C(=O)N(CCO)C1c1cccc([N+](=O)[O-])c1` (stereo not drawn), the GFP response vs DMSO in assay [1] is 99.8% (inactive); in assay [1] (setting [6]) it was 99.3%; in assay [1] (setting [7]), 100%; in assay [3], 101% (inactive). Moreover, the figures for the GFP response relative to DMSO in assay [2], in assay [2] (setting [8]) and in assay [2] (setting [9]) were 97.7% (inactive), 101% and 97.4%, respectively. Besides, the GFP response, % of DMSO in assay [4] was 103% (inactive); in assay [5] it was 100% (inactive); in assay [5] (setting [6]), 101%; in assay [5] (setting [7]), 99.3%.
`CCCCCCCCn1c(=O)c(C(=O)OCC)c(O)c2ccccc21`: the GFP response vs DMSO in assay [1] was 98.4% (inactive); in assay [1] (setting [6]), 99.4%; in assay [1] (setting [7]), 99.4%; in assay [3], 100% (inactive). Besides, the figures for the GFP response relative to DMSO in assay [2], in assay [2] (setting [8]) and in assay [2] (setting [9]) were 92.8% (inactive), 92.8% and 92.9%, respectively. For the same molecule, the GFP response, % of DMSO in assay [4] is 99.3% (inactive); in assay [5] it was 101% (inactive); in assay [5] (setting [6]), 101%; in assay [5] (setting [7]) it was 101%.
With `COc1ccc(C2=NN(S(C)(=O)=O)C(c3ccc4nccnc4c3)C2)cc1` (stereo not drawn), the GFP response vs DMSO in assay [1] was 101% (inactive); in assay [1] (setting [6]) it was 99.8%; in assay [1] (setting [7]), 102%; in assay [3] it was 102% (inactive). Besides, the results for the GFP response relative to DMSO in assay [2], in assay [2] (setting [8]) and in assay [2] (setting [9]) were 99.8% (inactive), 103% and 103%, respectively. In addition, the GFP response, % of DMSO in assay [4] was 97.6% (inactive); in assay [5], 92.6% (inactive); in assay [5] (setting [6]) it was 93.2%; in assay [5] (setting [7]), 91.2%.
As for `O=[N+]([O-])c1ccc(SCCc2ccncc2)cc1`, the GFP response vs DMSO in assay [1] was 94.8% (inactive); in assay [1] (setting [6]) it was 97.4%; in assay [1] (setting [7]) it was 95.4%; in assay [3], 96.2% (inactive). For the same molecule, the GFP response relative to DMSO was 99.2% (inactive) in assay [2], 99.2% in assay [2] (setting [8]) and 98.3% in assay [2] (setting [9]). Also, the GFP response, % of DMSO was 98.7% (inactive) in assay [4], 99.7% (inactive) in assay [5], 101% in assay [5] (setting [6]) and 101% in assay [5] (setting [7]).
